Measurements published in ChEMBL document CHEMBL3352590, “How a β-D-glucoside side chain enhances binding affinity to thrombin of inhibitors bearing 2-chlorothiophene as P1 moiety: crystallography, fragment deconstruction study, and evaluation of antithrombotic properties” (J Med Chem, 2014).
In brackets after ≈: the same amount, converted by molar mass. Activity calls are given as the source filed them. The calls are words filed in the database; no cut-off is given here.

Columns and labels:
Coagulation factor X [1] = molecular target: T1, Coagulation factor X (Homo sapiens, UniProt P00742); test: Inhibition of human factor10a assessed as reduction in hydrolysis of chromogenic substrate S-2765 by Cheng-Prusoff equation analysis
T1 sequence (P00742 41-179 limits assumed): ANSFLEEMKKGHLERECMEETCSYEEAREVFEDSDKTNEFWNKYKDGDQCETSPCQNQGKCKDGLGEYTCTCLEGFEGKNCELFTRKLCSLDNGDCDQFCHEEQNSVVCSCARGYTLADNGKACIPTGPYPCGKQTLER
T1 sequence (P00742 235-488 limits assumed): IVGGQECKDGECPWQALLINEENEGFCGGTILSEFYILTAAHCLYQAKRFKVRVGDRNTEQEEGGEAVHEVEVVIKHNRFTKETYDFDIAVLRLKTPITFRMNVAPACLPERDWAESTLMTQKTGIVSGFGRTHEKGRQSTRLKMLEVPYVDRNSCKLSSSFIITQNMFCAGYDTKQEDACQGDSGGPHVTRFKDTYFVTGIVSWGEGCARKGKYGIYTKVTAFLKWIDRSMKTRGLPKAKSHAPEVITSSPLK
Method in brief: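 Chromogenic assay at pH 8: 2 nM human fXa with 0.04 mM S-2765, or 0.41 U/mL bovine thrombin with 0.05 mM S-2238 (final). Enzyme preincubated with inhibitor (0.01−100 nM or 0.01−100 μM, ≤1% DMSO); substrate added, A405 followed 5 min.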

Prothrombin [2] = molecular target: T2, Prothrombin (Bos taurus, UniProt P00735); test: Inhibition of bovine thrombin assessed as reduction in hydrolysis of chromogenic substrate S-2238 by Cheng-Prusoff equation analysis
Plasma [3] = test: Anticoagulant activity in recombinant tissue factor and procoagulant phospholipids-stimulated human citrated plasma assessed as inhibition of thrombin peak by fluorometry based calibrated automated thrombography; type: functional, cell-free
Method in brief: (§1)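 Pooled citrated human plasma spiked with test compounds at 0.01−10 μM or vehicle; 80 μL plasma incubated 10 min at 37 °C; thrombin generation triggered by low tissue factor, phospholipids and calcium. Lag-time, thrombin peak and endogenous thrombin potential (area under curve) read by calibrated automated thrombography and expressed as percent of vehicle control.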

Plasma [4] = test: Anticoagulant activity in recombinant tissue factor and procoagulant phospholipids-stimulated human citrated plasma assessed as reduction in endogenous thrombin potential by fluorometry based calibrated automated thrombography; type: functional, cell-free; method in brief: as §1
Plasma [5] = test: Profibrinolytic activity in tissue factor-induced human plasma exposed to exogenous tissue plasminogen activator assessed as time needed to lyse 50% fibrin clot by turbidimetric assay; type: functional, cell-free
Method in brief: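 Turbidimetric clot lysis at 37 °C: citrated human plasma spiked with compound or vehicle, plus phospholipids, t-PA (40 ng/mL stock), Tris-NaCl pH 7.4 and TF; clotting started with CaCl2. A405 read each minute for 3 h; lysis time from clot formation to midpoint of turbid-to-clear transition, as percent of vehicle; three independent plasma samples.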

Coagulation factor X [6] = molecular target: T1, Coagulation factor X; test: Inhibition of human factor10a assessed as reduction in hydrolysis of chromogenic substrate S-2765 at 1 mM by Cheng-Prusoff equation analysis
Prothrombin (Bos taurus) = Prothrombin (Bos taurus) (UniProt P00735); test: Inhibition of bovine thrombin assessed as reduction in hydrolysis of chromogenic substrate S-2238 at 1 mM by Cheng-Prusoff equation analysis
Coagulation factor X [7] = molecular target: T1, Coagulation factor X; test: Inhibition of human factor10a assessed as reduction in hydrolysis of chromogenic substrate S-2765 by Lineweaver-Burk analysis
Method in brief: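 Human fXa fixed at 2 nM, S-2765 varied 25−200 μM, without or with inhibitor at four concentrations, pH 8, A405 initial rates; Lineweaver−Burk (1/v vs 1/[S]) plots used to assign inhibition type.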

Prothrombin [8] = molecular target: T2, Prothrombin; test: Inhibition of bovine thrombin assessed as reduction in hydrolysis of chromogenic substrate S-2238 by Lineweaver-Burk analysis
[9] = Aqueous solubility in pH 7.4 0.05 M phosphate buffer by HPLC method; type: physicochemical
Method in brief: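 Excess solid (4−10 mg) in 0.05 M phosphate buffer pH 7.4 with 0.15 M KCl, shaken 1 h at 25 °C, then 15 min unshaken. Supernatant filtered and quantified by C18 HPLC (MeOH/0.05 M phosphate pH 4.5, UV 288 nm) against calibration curves of peak area.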

[10] = Lipophilicity, logKw of the compound by RP-HPLC method; type: physicochemical
Method in brief: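 RP-HPLC on C18 column at 25 °C, 1.0 mL/min, UV 288 nm; capacity factors k′ = (tR − t0)/t0 measured at MeOH volume fractions 0.8 to 0.4 in 0.05 steps; log k′w taken as the polycratic capacity factor.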

[11] = Stability in 0.05 M pH 7.4 phosphate buffer containing 0.15 M KCl assessed as unhydrolyzed compound after 4 hrs at 37 degC; type: physicochemical; settings: read-out: Stability
Method in brief: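 10 mM acetonitrile stock diluted to 250 μM final in 0.05 M phosphate buffer pH 7.40 with 0.15 M KCl, 37 °C; samples withdrawn at t0 and fixed times, filtered and analysed by HPLC (UV 288 nm) for remaining unhydrolyzed compound.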

[12] = Stability in human plasma assessed as unhydrolyzed compound after 4 hrs at 37 degC by HPLC method; type: ADME, cell-free; settings: read-out: Stability
Method in brief: (§2)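 10 mM ACN stock diluted to 250 μM final in preheated 37 °C human serum (lyophilized, reconstituted in water). Incubation stopped at fixed times with ice-cold ACN; remaining parent measured by HPLC; first-order half-life derived.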

Plasma [13] = test: Anticoagulant activity in recombinant tissue factor and procoagulant phospholipids-stimulated human citrated plasma assessed as increase in time required to generate first traces of thrombin at 2 to 10 uM by fluorometry based calibrated automated thrombography; type: functional, cell-free; method in brief: as §1
Plasma [14] = test: Anticoagulant activity in recombinant tissue factor and procoagulant phospholipids-stimulated human citrated plasma assessed as increase in time required to generate first traces of thrombin at 10 uM by fluorometry based calibrated automated thrombography; type: functional, cell-free
Method in brief: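 Pooled citrated human plasma spiked with test compound or vehicle (0.01−10 μM); clotting triggered by low tissue factor, phospholipids and calcium; thrombin generation followed by calibrated automated thrombography, 80 μL plasma preincubated 10 min at 37 °C. Lag-time = time to first traces of thrombin, expressed as percent of vehicle control plasma.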

[15] = Half life in human plasma at 37 degC by HPLC method; type: ADME, cell-free; method in brief: as §2
[16] = Homo sapiens, Plasma, read-out: IC50
[17] = Homo sapiens, Plasma, read-out: EC50

| Compound | Ki (Coagulation factor X [1]) [nM] | Ki (Prothrombin [2]) [nM] | IC50 (Plasma [3]) [nM] | IC50 (Plasma [4]; [16]) [nM] | EC50 (Plasma [5]; [17]) [nM] | inhibition (Coagulation factor X [6]) [%] | inhibition (Prothrombin (Bos taurus)) [%] | solubility [9] [µM] | logKw [10] | remaining at 4 h [11] [%] | Activity (Plasma [13]) | fold change (FC) (Plasma [14]) | also measured |
| --- | --- | --- | --- | --- | --- | --- | --- | --- | --- | --- | --- | --- | --- |
| CC1CNc2c(cccc2S(=O)(=O)N[C@@H](CCCNC(=N)N)C(=O)N2CC[C@@H](C)C[C@@H]2C(=O)O)C1 (stereo not given in full) [ARGATROBAN] | – | – | 1900 | 2400 | 600 | – | – | – | – | – | – | – | – |
| CC(=O)OC[C@H]1O[C@@H](OCCCOc2cccc(OCc3cc(-c4ccc(Cl)s4)on3)c2NC(=O)C2CCN(C(C)C)CC2)[C@H](OC(C)=O)[C@@H](OC(C)=O)[C@@H]1OC(C)=O | 0.25 | 160 | 1200 | 10000 | 1800 | – | – | < 1 | 5.07 | > 90 | Active | 9 | half-life [15]: 2.8 h |
| CC(C)N1CCC(C(=O)Nc2ccccc2OCc2cc(-c3ccc(Cl)s3)on2)CC1 | 0.6 | – | 10000 | – | – | – | – | 530 (≈ 244 µg/mL) | 3.49 | > 90 | Active | 3 | Ki (Coagulation factor X [7]): 0.11 nM; remaining at 4 h [12]: > 90%; IC50 (Plasma [4]): Not Active; EC50 (Plasma [5]): Not Active |
| Nc1c(OCCCO[C@@H]2O[C@H](CO)[C@@H](O)[C@H](O)[C@H]2O)cccc1OCc1cc(-c2ccc(Cl)s2)on1 | 6900 | 133000 | – | – | – | – | – | – | – | – | – | – | – |
| COc1ccccc1NC(=O)C1CCN(C(C)C)CC1 | – | – | – | – | – | 16 | 0 | – | – | – | – | – | – |

Second part, led by results:

| Ki (Coagulation factor X [1]) [nM] | Ki (Prothrombin [2]) [nM] | IC50 (Plasma [3]) [nM] | IC50 (Plasma [4]; [16]) [nM] | EC50 (Plasma [5]; [17]) [nM] | inhibition (Coagulation factor X [6]) [%] | inhibition (Prothrombin (Bos taurus)) [%] | solubility [9] [µM] | logKw [10] | remaining at 4 h [11] [%] | Compound | Activity (Plasma [13]) | fold change (FC) (Plasma [14]) | also measured |
| --- | --- | --- | --- | --- | --- | --- | --- | --- | --- | --- | --- | --- | --- |
| 18300 | 29800 | – | – | – | – | – | – | – | – | Nc1c(OCCCO)cccc1OCc1cc(-c2ccc(Cl)s2)on1 | – | – | – |
| – | – | – | – | – | 13 | 16 | – | – | – | CC(C)N1CCC(C(=O)Nc2ccccc2)CC1 | – | – | – |
| 0.09 | 100 | 300 | 3400 | 300 | – | – | 7330 (≈ 5100 µg/mL) | 3.07 | > 90 | CC(C)N1CCC(C(=O)Nc2c(OCCCO[C@@H]3O[C@H](CO)[C@@H](O)[C@H](O)[C@H]3O)cccc2OCc2cc(-c3ccc(Cl)s3)on2)CC1 | Active | 15 | Ki (Coagulation factor X [7]): 0.87 nM; Ki (Prothrombin [8]): 96 nM; remaining at 4 h [12]: > 90% |
| 11600 | 31000 | – | – | – | – | – | – | – | – | Nc1ccccc1OCc1cc(-c2ccc(Cl)s2)on1 | – | – | – |
| – | – | – | – | – | 14 | 28 | – | – | – | CC(C)N1CCC(C(=O)Nc2ccccc2OCCCO[C@@H]2[C@@H](O)[C@H](O)[C@@H](CO)O[C@H]2O)CC1 | – | – | – |
